Assay results collected from several papers.
Protocols differ between the studies behind these lines. pIC50: −log10 of the molar value. ≈ marks a conversion by molar mass, not a printed value.

SMILES | target or system | assay | setting | measurement | value
Cc1ncc([N+](=O)[O-])n1CCO | Eggerthella lenta | microbial growth, agar dilution | 48 h | MIC | 0.5 µg/mL (≈ 2.92 µM)
CCCCc1cccc(-c2cnc3c(n2)CCCC3)c1 | Haemonchus contortus | parasite motility | 48 h, larva | pIC50 | 4.63
Cc1ccc(C(CS(=O)(=O)c2ccccc2)=NNC2=NC(=O)C(=NNc3ccc([N+](=O)[O-])cc3)S2)cc1 | SK-MEL-23 | cell growth or viability, MTT | 6.3 µM, 48 h | viability | 56.6%
O=c1[nH]c(NCc2ccc(Cl)c(Cl)c2)nc2ncn(CCCCCN3CCOCC3)c12 | Eggerthella lenta | microbial growth, agar dilution | 48 h | MIC | > 32 µg/mL
Cc1ccc(C(CS(=O)(=O)c2ccccc2)=NNC2=NC(=O)C(=NNc3ccccc3)S2)cc1 | SK-MEL-23 | cell growth or viability, MTT | 6.3 µM, 48 h | viability | 36.3%
C[C@@H](Oc1cc(-c2cnn(C3CCNCC3)c2)cnc1N)c1c(Cl)ccc(F)c1Cl | NCI-H2228 | cell growth or viability, MTT | 5 µg/mL, 72 h | inhibition | 85.2%
CCCCOc1cccc(-c2cnc3c(n2)CCCC3)c1 | Haemonchus contortus | parasite motility | 72 h, larva | pIC50 | 4.75
Cc1ccc(C(CS(=O)(=O)c2ccccc2)=NNc2nc(-c3ccc(OCCCCOc4ccc(-c5csc(NN=C(CS(=O)(=O)c6ccccc6)c6ccc(C)cc6)n5)cc4)cc3)cs2)cc1 | SK-MEL-23 | cell growth or viability, MTT | 100 µM, 48 h | viability | 37.2%
O=C(Nc1ccccc1-c1ccc(F)c(F)c1)c1nccnc1C(F)(F)F | Penicillium digitatum | microbial growth | – | EC50 | > 100 µg/mL
CCCCOc1ccc(-c2cnc3c(n2)CCCC3)cc1 | Haemonchus contortus | parasite motility | 72 h, larva | pIC50 | 5.16
Cc1ccc(C(CS(=O)(=O)c2ccccc2)=NN=C2N=C(c3ccc(Br)cc3)CS2)cc1 | SK-MEL-23 | cell growth or viability, MTT | 6.3 µM, 48 h | viability | 63.7%
Cc1cc(Nc2ncc(Cl)c(Nc3ccccc3S(=O)(=O)C(C)C)n2)c(OC(C)C)cc1C1CCNCC1 | NCI-H2228 | cell growth or viability, MTT | 0.2 µg/mL, 72 h | inhibition | 70.9%
